Results filed as inconclusive are left out.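 The calls were made as follows, unless noted: active = inhibition over a set limit, the all-compound mean plus 3 SD, in both replicate runs; inconclusive = over that limit in just one replicate run; inactive = at or under that limit in both runs.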
What was measured:
[1] = S. cerevisiae growth inhibition in permissive medium (OD615), pilot counter-assay for S. cerevisiae lifespan shortening project, permissive growth control (AID 705;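 active = growth inhibition above 25% in both replicates, a cutoff set 3 SD above the mean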); details: OD615, 24 h, at 10 µM, hits give high values
In short: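 System: S. cerevisiae with engineered DeaD lifespan system / Measured by: absorbance (optical density) at 615 nm / Read-out: reduction in yeast growth (OD615) / Times: 4 h cell pre-growth, 24 h exposure at 30 °C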

[2] = S. cerevisiae growth inhibition in restrictive medium, OD615, pilot screen, restrictive growth control, yeast lifespan reduction project (AID 706;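 active = growth inhibition above a set limit, 3 SD over mean compound inhibition, in both replicates, cut at about 43% in these data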;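 also: modified DeaD lifespan yeast strain shifted to restrictive glucose medium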); details: OD615, 48 h, at 10 µM, hits give high values
In short: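 System: Engineered S. cerevisiae DeaD strain | Buffer or medium: Glucose-based CSMM-D restrictive medium | Schedule: 4 h pre-incubation, 48 h exposure at 30 °C | Technique: Optical density at 615 nm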

[3] = doxorubicin toxicity protection in MRP-1 cells – H69AR cells, CellTiter-Glo, duplicate, MRP-1 activator project, pilot screen (AID 807;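 active = viability increase at or above a cutoff of the median across tested compounds plus 3 SD, cut at about 8.5% in these data, passing the limit was not always enough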;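 also: compound pretreatment 18-22 h then 72 h combined with doxorubicin; 0% = doxorubicin alone and 100% = vehicle without doxorubicin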); details: H69AR viability with doxorubicin, CellTiter-Glo luminescence; at 10 µM; hits give high values
[4] = viability of HCT116 without oncogenic beta-catenin – human colon tumor cells, pilot screen (AID 823;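 active = cell viability at or below a set limit in both duplicate runs, the limit being the all-compound median minus 4 SD, cut at about 23% in these data, passing the limit was not always enough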;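 also: 0% = wells killed by 20 µM Hyamine and 100% = untreated DMSO cell wells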); details: HCT116 beta-catenin knockout viability, CellTiter-Glo, 60 h; at 10 µM; hits give low values
[5] = viability of PTEN-null HCT116 cells – cell-based, HCT116 clonal line, CellTiter-Glo, pilot screen (AID 824;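 active = viability at or below 27.92% in each of two runs, the all-compound median minus 4 SD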;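 also: 0% = 20 µM Hyamine control and 100% = vehicle cell control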); details: HCT116 PTEN-deleted viability, 60 h, at 10 µM, hits give low values
[6] = RAM pathway blockade in budding yeast – dse1pr::URA3 reporter, 5-FOA selection, pilot screen (AID 869);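 also: 0% = DMSO wells with no growth and 100% = 10 µM 1-NA-PP1 with full growth; RAM network block rescues cells from 5-FOA so hits raise OD615 growth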; details: S. cerevisiae dse1pr::URA3 5-FOA growth, OD615, 2 d; at 10 µM; hits give high values; strain carries analog-sensitive mutant Cbk1 kinase
[7] = RAM signaling pathway blockade in yeast – S. cerevisiae, Pdr1DBD-CYC8 efflux-inhibited sensitized strain, primary screen (AID 1298;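 active = RAM network inhibition above 8.4% in each of two replicates, 3 SD over the compound average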;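 also: 0% = DMSO untreated cells without growth and 100% = 10 µM 1-NA-PP1 full growth; higher means more yeast growth rescued from 5-FOA killing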); details: S. cerevisiae cbk1-as DSE1-URA3 strain, 5-FOA growth OD615, 2 d; at 50 µM; hits give high values

O=C(C1CCN(S(=O)(=O)c2cccc3cccnc23)CC1)N1CC=C(c2ccccc2)CC1
inactive: growth inhibition [1] 6.34% | growth inhibition [2] 9.98% | viability increase [3] -2.61% | viability [4] 79.9% | viability [5] 83% | inhibition [6] 1.93% | RAM network inhibition [7] 2.07%

COc1ccc(OC)c2sc(NC(=O)C3CC3)nc12
inactive: growth inhibition [1] 1.08% | growth inhibition [2] 5.55% | viability increase [3] -3.24% | viability [4] 99.7% | viability [5] 90.3% | inhibition [6] 1.25% | RAM network inhibition [7] 6.06%

O=C(CCC1CC(=O)Nc2ccccc21)NCc1cccnc1 (configuration not stated)
inactive: growth inhibition [1] -10.7% | growth inhibition [2] -2.23% | viability increase [3] -1.06% | viability [4] 102% | viability [5] 90.5% | inhibition [6] 1.1% | RAM network inhibition [7] 12.5%

CCOC(=O)C1=C(C)NC(C)=C(C(=O)OCC)C1c1nc2ccccc2[nH]1
inactive: growth inhibition [1] -21.8% | growth inhibition [2] -11.2% | viability increase [3] -1.33% | viability [4] 96.2% | viability [5] 96.3% | inhibition [6] 0.96% | RAM network inhibition [7] 1.43%

CCC(C)NC(=O)c1cc(-c2ccccc2O)on1 (configuration not stated)
inactive: growth inhibition [1] -10.7% | growth inhibition [2] -4.76% | viability increase [3] -1.23% | viability [4] 94% | viability [5] 86.2% | inhibition [6] 1.73% | RAM network inhibition [7] 2.61%

Cc1nc2sc(C(c3cccs3)N3CCN(c4ccccc4)CC3)c(O)n2n1 (configuration not stated)
inactive: growth inhibition [1] 0.19% | growth inhibition [2] 5.34% | viability increase [3] -0.21% | viability [4] 96.5% | viability [5] 94.8% | inhibition [6] 1.19% | RAM network inhibition [7] 2.14%

CCOC(=O)c1ccccc1Nc1cc(C)nc2nc(C)nn12
inactive: growth inhibition [1] -4.38% | growth inhibition [2] 9.16% | viability increase [3] -5.14% | viability [4] 97.6% | viability [5] 93% | inhibition [6] 1.52% | RAM network inhibition [7] 1.2%

CCOC(=O)C1CCCN(C(=O)CN(c2ccc(OC)cc2)S(=O)(=O)c2c(C)noc2C)C1 (configuration not stated)
inactive: growth inhibition [1] -7.31% | growth inhibition [2] -7.06% | viability increase [3] -2.84% | viability [4] 102% | viability [5] 93.8% | inhibition [6] 1.58% | RAM network inhibition [7] 1.13%

COC(=O)c1cc(-c2ccc3c(c2)OCO3)nc2ccccc12
inactive: growth inhibition [1] -14.1% | growth inhibition [2] -4.56% | viability increase [3] -0.1% | viability [4] 73.6% | viability [5] 76.3% | inhibition [6] 3.49% | RAM network inhibition [7] 8.14%

COc1cccc(-c2nc(CS(=O)(=O)CC(=O)N3CCN(C4CCCCC4)CC3)c(C)o2)c1
inactive: growth inhibition [1] 1.34% | growth inhibition [2] -1.93% | viability increase [3] -2.59% | viability [4] 86.4% | viability [5] 100% | inhibition [6] 0.41% | RAM network inhibition [7] 3.35%

CCOC(=O)N1CCN(C(=O)Cn2c(=O)sc3ccccc32)CC1
inactive: growth inhibition [1] -1.79% | growth inhibition [2] -7.62% | viability increase [3] -0.84% | viability [4] 100% | viability [5] 97.6% | inhibition [6] 1.68% | RAM network inhibition [7] 5.71%

COC(=O)C1=C(O)CSC1=Nc1cccc(C(F)(F)F)c1
inactive: growth inhibition [1] -1.75% | growth inhibition [2] 8.3% | viability increase [3] -0.93% | viability [4] 101% | viability [5] 96.3% | inhibition [6] 0.625% | RAM network inhibition [7] 3.1%

O=c1c2ccccc2nnn1CSc1nnc(-c2ccco2)o1
inactive: growth inhibition [1] -8.6% | growth inhibition [2] 2.08% | viability increase [3] -4.5% | viability [4] 83.3% | viability [5] 86.5% | inhibition [6] 0.57% | RAM network inhibition [7] 0.46%

Oc1cnn(-c2ccccc2)c1
inactive: growth inhibition [1] -0.88% | growth inhibition [2] 3.54% | viability increase [3] -5.6% | viability [4] 92.8% | viability [5] 94.3% | inhibition [6] 0.91% | RAM network inhibition [7] -0.83%

CCCN1CCN(CCCNC(=O)c2cc3c(=O)n(C)c4ccccc4c3n2C)CC1
inactive: growth inhibition [1] -5.02% | growth inhibition [2] 0.66% | viability increase [3] -7.07% | viability [4] 64.1% | viability [5] 65.3% | inhibition [6] 0.68% | RAM network inhibition [7] 1.89%

O=C(CC1CCCCC1)NCCCN1CCOCC1
inactive: growth inhibition [1] 1.88% | growth inhibition [2] -3.55% | viability increase [3] 1.14% | viability [4] 92% | viability [5] 102% | inhibition [6] 1.58% | RAM network inhibition [7] 1.38%

Cc1ccccc1NC(=O)c1ocnc1C
inactive: growth inhibition [1] -1.01% | growth inhibition [2] -8.43% | viability increase [3] -1.48% | viability [4] 101% | viability [5] 92.3% | inhibition [6] 0.18% | RAM network inhibition [7] 4.25%

Cn1c(=O)oc2cc(S(=O)(=O)N3CCCC(C(=O)N4CCn5c4nc4ccccc45)C3)ccc21 (configuration not stated)
inactive: growth inhibition [1] -8.03% | growth inhibition [2] -7.74% | viability increase [3] -1.54% | viability [4] 77.7% | viability [5] 76.2% | inhibition [6] 0.695% | RAM network inhibition [7] 1.49%

CC(C)N(Cc1nc(-c2ccc(Cl)cc2)no1)C(=O)CCCN1C(=O)c2ccccc2C1=O
inactive: growth inhibition [1] -14.4% | growth inhibition [2] -15.6% | viability increase [3] 5.41% | viability [4] 104% | viability [5] 91.6% | inhibition [6] 1.4% | RAM network inhibition [7] 6.24%

Cc1ccc(Cn2nnc3c(=O)n(CC(=O)c4ccccc4)cnc32)cc1
inactive: growth inhibition [1] -5.55% | growth inhibition [2] -9.49% | viability increase [3] -2.92% | viability [4] 96.7% | viability [5] 91.5% | inhibition [6] 3.42% | RAM network inhibition [7] 5.01%

COc1ccc(OC)c(N(CC(=O)NC2CC2)S(=O)(=O)c2ccc(C)cc2)c1
inactive: growth inhibition [1] -13.6% | growth inhibition [2] -20.4% | viability increase [3] -0.94% | viability [4] 96.1% | viability [5] 93.2% | inhibition [6] 0.73% | RAM network inhibition [7] 3.7%

O=C(Cn1cc2c(n1)CCCC2)NCc1cccs1
inactive: growth inhibition [1] -4.03% | growth inhibition [2] -3.48% | viability increase [3] -0.37% | viability [4] 105% | viability [5] 93% | inhibition [6] 1.2% | RAM network inhibition [7] 0.81%

O=C(CSc1nc2c(cnn2-c2ccc(F)cc2)c(=O)[nH]1)N1CCOCC1
inactive: growth inhibition [1] -14.2% | growth inhibition [2] -19.8% | viability increase [3] -3.32% | viability [4] 96.7% | viability [5] 91.4% | inhibition [6] 3.16% | RAM network inhibition [7] 6.85%

O=C(OCC(F)(F)C(F)F)c1ccccc1C(=O)Oc1ccc(F)cc1F
inactive: growth inhibition [1] -2.13% | growth inhibition [2] -13.3% | viability increase [3] -3.1% | viability [4] 99.1% | viability [5] 96.1% | inhibition [6] 1.86% | RAM network inhibition [7] 3.89%

CC(=O)c1c(C)[nH]c(C(=O)N2CCN(c3ncccn3)CC2)c1C
inactive: growth inhibition [1] -2.15% | growth inhibition [2] -5.67% | viability increase [3] -1.39% | viability [4] 86.8% | viability [5] 96.6% | inhibition [6] 1.43% | RAM network inhibition [7] -0.51%

COc1cc(C2C3=C(CC(C)(C)CC3=O)N(C)C(=O)N2C)cc(OC)c1OC (configuration not stated)
inactive: growth inhibition [1] -7.27% | growth inhibition [2] -16.8% | viability increase [3] -0.06% | viability [4] 104% | viability [5] 103% | inhibition [6] 0.385% | RAM network inhibition [7] -0.15%

CCOC(=O)Cn1c(=O)oc2cc(S(=O)(=O)Nc3cc(Cl)ccc3OC)ccc21
inactive: growth inhibition [1] -2.69% | growth inhibition [2] -4.88% | viability increase [3] -2.35% | viability [4] 91.9% | viability [5] 89% | inhibition [6] 0.525% | RAM network inhibition [7] 4.96%

O=C(COC(=O)c1ccc(Br)c(S(=O)(=O)N2CCOCC2)c1)NCC1CCCO1 (configuration not stated)
inactive: growth inhibition [1] -1.59% | growth inhibition [2] -5.15% | viability increase [3] -2.27% | viability [4] 100% | viability [5] 101% | inhibition [6] 3.08% | RAM network inhibition [7] 4.66%

CC12CN3CC(C)(CN(C1)C3c1ccc3ccccc3c1O)C2=O (configuration not stated)
inactive: growth inhibition [1] -10.8% | growth inhibition [2] -19.3% | viability increase [3] -0.54% | viability [4] 101% | viability [5] 100% | inhibition [6] -0.515% | RAM network inhibition [7] -0.68%

CCn1c(CNC(=O)COC)nc2ccccc21
inactive: growth inhibition [1] -5.41% | growth inhibition [2] 0.165% | viability increase [3] 0.97% | viability [4] 105% | viability [5] 97.2% | inhibition [6] 0.7% | RAM network inhibition [7] 5.67%

COc1cc(C(=O)Oc2ccccc2N)cc(OC)c1OC
inactive: growth inhibition [1] -19.6% | growth inhibition [2] 11.3% | viability increase [3] -2.84% | viability [4] 102% | viability [5] 96% | inhibition [6] -0.31% | RAM network inhibition [7] 1.19%

COCCCN1Cc2cccc(C(=O)O)c2C1=O
inactive: growth inhibition [1] 1.16% | growth inhibition [2] 4.03% | viability increase [3] -2.13% | viability [4] 103% | viability [5] 102% | inhibition [6] 0.525% | RAM network inhibition [7] 7.02%

Cc1c(NC(=O)CCCCCN2C(=O)C3C4C=CC(C4)C3C2=O)c(=O)n(-c2ccccc2)n1C (configuration not stated)
inactive: growth inhibition [1] 5.03% | growth inhibition [2] 5.79% | viability increase [3] -0.51% | viability [4] 103% | viability [5] 100% | inhibition [6] 0.685% | RAM network inhibition [7] 2.6%

C=CCn1c(=N)c(C(=O)NCCCOC)cc2c(=O)n3cccc(C)c3nc21
inactive: growth inhibition [1] 2.23% | growth inhibition [2] 0.115% | viability increase [3] -2.3% | viability [4] 83.8% | viability [5] 88.5% | inhibition [6] 0.4% | RAM network inhibition [7] -0.47%

CC(C)NC(=O)NC(=O)COc1ncnc2sccc12
inactive: growth inhibition [1] -4.68% | growth inhibition [2] -7.55% | viability increase [3] -1.28% | viability [4] 97.6% | viability [5] 105% | inhibition [6] 1.22% | RAM network inhibition [7] 2.67%

COCCN1C(=O)c2ccccc2C(C(=O)N2CCN(c3ccccn3)CC2)C1c1ccc(F)cc1 (configuration not stated)
inactive: growth inhibition [1] 1.72% | growth inhibition [2] -22.7% | viability increase [3] -4.12% | viability [4] 92.2% | viability [5] 90.4% | inhibition [6] 0.335% | RAM network inhibition [7] 8.63%
